What all share (type): functional
The subject of test [1] is Rattus norvegicus. Briefly: Percent inhibition for analgesic activity by trypsin-induced hyperalgesia assay at 20 mg/kg by oral administration in rats. In short, it runs like this:
(§1)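 Rat trypsin-induced hyperalgesia (mild analgesia). Percent inhibition at a single oral dose of 20 mg/kg. Each compound tested two or three times; average variation approximately 5%.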

Test [2] is filed under the species Mus musculus. Briefly: Ratio of rotarod to Straub-tail activity, which indicates the dose exhibiting muscle relaxant activity versus that producing sedation. In a few lines: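 Ratio of rotorod ED50 (po) to Straub tail ED50 (po), both measured in mice with oral dosing. Indicates separation between the muscle-relaxant dose and the sedating dose.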
In general terms: Falling from the rotarod earlier than controls is read as motor impairment.

Test [3] deals with Mus musculus. Briefly: Effective dose required for muscle relaxation by oral administration in mouse using Straub-tail (ST) assay. In short, it runs like this: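 Mouse morphine-induced Straub tail assay, scoring inhibition of sacro-coccygeus dorsalis contraction. Dosed ip or po, generally at a minimum of three doses with N = 6 animals per dose group.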
For test [4], the system named is Mus musculus. Put plainly: Sedation caused by oral administration was estimated using rotarod (RR) assay. In a few lines:
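Mouse rotorod test for sedation, oral dosing, generally at a minimum of three doses with N = 6 animals per dose group.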

Test [5] relates to Mus musculus. Briefly: (§2) Percent effect profile muscle relaxation at 100 mg/kg by intraperitoneal administration in mouse using Straub-tail (ST) assay. The note with it: ip. In a few lines: (§3)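 Mouse morphine-induced Straub tail assay, scoring inhibition of sacro-coccygeus dorsalis contraction. Single ip dose of 100 mg/kg; percent effect reported. Compounds above 50% inhibition were then tested orally.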

Test [6] has as its system Rattus norvegicus. Put plainly: Antiinflammatory activity in edema by Carrageenan pleurisy assay by oral administration at 20 mg/kg. In short, it runs like this:
(§4)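 Rat carrageenan pleurisy, 3 h. Single oral dose of 20 mg/kg, with separate read-outs for pleural cell counts and edema as percent inhibition. Each compound tested two or three times; average variation approximately 10%.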

The test system of test [7] is Rattus norvegicus. Put plainly: Antiinflammatory activity in cells by Carrageenan pleurisy assay by oral administration at 20 mg/kg. In a few lines: as §4
Test [8] concerns Rattus norvegicus. Put plainly: Percent inhibition for analgesic activity by trypsin-induced hyperalgesia assay at 20 mg/kg by oral administration in rats. In a few lines:
as §1

For test [9], the system named is Mus musculus. Described as §2. The note with it: ip. In short, it runs like this: as §3
This is another data set of the same source.

Bounds are passed on as bounds.

The inhibition in vivo is the drop in the measured response relative to a control, in per cent. High values mean strong suppression, low ones little suppression. Broadly, the ED50 is the midpoint of the dose-response relation.

In test [1], `O=C(/C=C1\CCc2c(F)ccc(F)c21)NC1CC1` returned an inhibition in vivo at 20 mg/kg of 2%. The Ratio in test [2] is on record as 0.03. Also, the results for the ED50 in test [3] and in test [4] were 59 mg/kg and 2 mg/kg, respectively. Also, at 100 mg/kg the inhibition in vivo in test [5] was 100%.
`O=C(/C=C1\CCc2ccc(F)cc21)NCCO`: the inhibition in vivo at 20 mg/kg in test [6] stood at 78%; in test [1], 33%; in [7], 42%. For the same compound, the inhibition in vivo at 100 mg/kg in test [5] amounted to 50%.
Consider `NC(=O)/C=C1/CCc2ccc(F)cc21`, for which the Ratio in test [2] came out at 1.4. The compound also had an inhibition in vivo at 20 mg/kg in test [8] of 24%. Also, the results for the ED50 in test [3] and in test [4] were 64 mg/kg and 92 mg/kg, respectively. In addition, in test [5], 100 mg/kg produced 100% inhibition in vivo.
For `O=C(/C=C1\CCc2ccc(F)cc21)NCC1CC1`, the inhibition in vivo at 20 mg/kg stood at 21% in test [6] and 0% in test [7]. In test [5], this compound had an inhibition in vivo at 100 mg/kg of 50%.
In [8], `CNC(=O)/C=C1\CCc2cc(F)cc(F)c21` yielded an inhibition in vivo at 20 mg/kg of 33%. The same compound showed an inhibition in vivo at 100 mg/kg in [5] of 33%.
In the case of `CC(C)NC(=O)/C=C1\CCc2c(F)cc(F)cc21`, in test [2], the Ratio was 1.9. For the same compound, the results for the ED50 in test [3] and in [4] were 50 mg/kg and 76 mg/kg, respectively. Further, the inhibition in vivo at 100 mg/kg in test [5] came out at 100%.
For the compound `NC(=O)/C=C1\CCc2c(Cl)cccc21`, the figures for the inhibition in vivo at 20 mg/kg in [6], in [1] and in [7] were 58%, 29% and 35%, respectively. In test [5], this compound yielded an inhibition in vivo at 100 mg/kg of 67%.
In test [1], `CCNC(=O)/C=C1\CCc2c(F)cc(F)cc21` registered an inhibition in vivo at 20 mg/kg of 63%. For the same compound, in [5], the inhibition in vivo at 100 mg/kg amounted to 67%.
Take `O=C(/C=C1\CCc2c(Cl)cccc21)NC1CC1`: the inhibition in vivo at 20 mg/kg was 45% in test [6] and 28% in [7]. In addition, the Ratio in test [2] is 1.1. Besides, the ED50 in test [3] was 58 mg/kg; in [4] it was 66 mg/kg. Further, the inhibition in vivo at 100 mg/kg in test [5] is 100%.
In the case of `CNC(=O)/C=C1\CCc2cc(Cl)ccc21`, the inhibition in vivo at 20 mg/kg in test [6] stood at 44%; in [1] it was 25%; in [7], 40%. In test [5], this compound showed an inhibition in vivo at 100 mg/kg of 50%.
On to `O=C(/C=C1\CCc2cc(F)c(F)cc21)NC1CC1`, for which the inhibition in vivo at 20 mg/kg amounted to 48% in test [6] and 30% in test [7]. The compound also gave an inhibition in vivo at 100 mg/kg in test [5] of 50%.
For `O=C(/C=C1\CCc2ccc(F)cc21)N1CCC1`, the inhibition in vivo at 20 mg/kg is 0% in test [6], 7% in [1] and 14% in test [7]. In test [5], this compound had an inhibition in vivo at 100 mg/kg of 33%.
On to `NC(=O)/C=C1\CCc2cc(F)ccc21`, for which the inhibition in vivo at 20 mg/kg in [6] was 42%; in [7], 54%. In addition, the Ratio in test [2] is on record as >~2. For the same compound, the results for the ED50 in test [3] and in test [4] were 56 mg/kg and greater than 100 mg/kg, respectively. In addition, testing at 100 mg/kg in test [9] gave an inhibition in vivo of 100%.
In the case of `CON(C)C(=O)/C=C1\CCc2ccc(F)cc21`, the inhibition in vivo at 20 mg/kg was determined as 14% in test [6] and 6% in [7]. The compound also gave an inhibition in vivo at 100 mg/kg in test [5] of 17%.
For the compound `CCN(C)C(=O)/C=C1\CCc2ccc(F)cc21`, the inhibition in vivo at 20 mg/kg in test [6] was 44%; in test [1] it was 77%; in [7] it was 20%. Further, in [3], it took a dose of 100 mg/kg to reach the 50% effect level (ED50). Further, at 100 mg/kg the inhibition in vivo in test [5] was 100%.
Regarding `O=C(/C=C1\CCc2cc(F)ccc21)NC1CC1`, the Ratio in [2] is recorded as 2.4. Besides, the median effective dose (ED50) in [3] is 81 mg/kg; in test [4], 193 mg/kg. In addition, 100 mg/kg produced 100% inhibition in vivo in test [9].
Take `CNC(=O)/C=C1\CCc2ccc(Cl)cc21`: the values for the inhibition in vivo at 20 mg/kg in test [6], in test [1] and in test [7] were 25%, 17% and 0%, respectively. In addition, 100 mg/kg produced 16% inhibition in vivo in test [5].
For `O=C(/C=C1\CCc2ccc(F)cc21)NC1CC1`, the inhibition in vivo at 20 mg/kg amounted to 7% in test [6] and 5% in test [7]. In [2], the Ratio is given as 0.9. Besides, the values for the ED50 in [3] and in [4] were 66 mg/kg and 62 mg/kg, respectively. Also, in test [5], 100 mg/kg produced 100% inhibition in vivo.
In test [8], `Cc1cccc2c1/C(=C/C(=O)NC1CC1)CC2` displayed an inhibition in vivo at 20 mg/kg of 24%. Besides, the inhibition in vivo at 100 mg/kg in [5] was 17%.
With `CNC(=O)/C=C1\CCc2ccc(Br)cc21`, the inhibition in vivo at 20 mg/kg is 53% in [6], 4% in [1] and 44% in [7]. Moreover, in test [5], at 100 mg/kg the inhibition in vivo was 0%.

These data come from ChEMBL document CHEMBL1144887, “Indanylidenes. 1. Design and synthesis of (E)-2-(4,6-difluoro-1-indanylidene)acetamide, a potent, centrally acting muscle relaxant with antiinflammatory and analgesic activity” (J Med Chem, 2003).
